# Experimental data from PMC6300088 (Pharmaceutical Biology, 2018).
# Where two headings read alike, the source gives them in different places.
# Columns and labels:
# [1] = tested on: MCF7MX (BCRP overexpressing human epithelial breast cancer cell line); conditions: read-out: IC50 against MCF7MX; ref Mirzaei et al. [2017]; cited from earlier work
# [2] = tested on: CEM/C1 (lymphoblastic leukaemia); conditions: read-out: IC50 against CEM/C1; ref Kubrak et al. [2017]; cited from earlier work
# [3] = tested on: L5178Y mouse T-cell lymphoma cells: parent, PAR cells; assay: Cytotoxic effect; assay type: cell-based; conditions: 24 h; for IC50: Mus musculus, L5178Y, read-out: CA on PAR cells (IC50)
# [4] = tested on: NIH/3T3 mouse embryonic fibroblast cell line; assay: Cytotoxic effect; assay type: cell-based; conditions: cytotoxic activity on normal murine fibroblasts, 24 h, MTT, mean ± SD, n = 3
# ABCB1 (P-glycoprotein) = assay type: cell-based, human; conditions: for FL-1 (mean fluorescence intensity of the cells): MDR cells, rhodamine 123; for FAR (fluorescence activity ratio): rhodamine 123 retention
# [5] = tested on: L5178Y human ABCB1-transfected subline (MDR); assay: Antiproliferative effect; assay type: cell-based, mouse; conditions: 72 h, read-out: AA on MDR cells (IC50)
# [6] = tested on: L5178Y mouse T-cell lymphoma cells: parent, PAR cells; assay: Antiproliferative effect; assay type: cell-based; conditions: 72 h, read-out: AA on PAR cells (IC50)
# [7] = tested on: L5178Y human ABCB1-transfected subline (MDR); assay: Cytotoxic effect; assay type: cell-based, mouse; conditions: 24 h; for IC50: L5178Y, read-out: CA on MDR cells (IC50); for CA on MDR cells (IC50): cytotoxic activity, MTT, mean ± SD, n = 3
# HL-60/MX2 (MDR) = conditions: read-out: IC50 against HL-60/MX2; ref Kubrak et al. [2017]; cited from earlier work
# [8] = tested on: multidrug resistant mouse T-lymphoma cells overexpressing the ABCB1 transporter; assay: Checkerboard combination assay with doxorubicin; assay type: cell-based; conditions: MDR cells
# Procedure, shortened: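 L5178Y mouse T-lymphoma cells transfected with human ABCB1 (MDR), 6 × 10^3 per well in McCoy's 5A. Checkerboard layout with doxorubicin diluted horizontally (final concentration stated as 17.242 μM) and test compound diluted vertically. Incubated 72 h at 37 °C in 5% CO2. MTT added (5 mg/mL stock) for 4 h at 37 °C, then 10% SDS in 0.01 M HCl overnight at 37 °C.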
# [9] = tested on: HCT-15 (colon cancer) cells; conditions: HCT-15 cells; ref Kim et al. [2007]; cited from earlier work
IC50 [6] [µM],Structure (SMILES),IC50 [3] [µM],FL-1 (mean fluorescence intensity of the cells) (ABCB1 (P-glycoprotein); 2 µM),FAR (fluorescence activity ratio) (ABCB1 (P-glycoprotein); 2 µM),FL-1 (mean fluorescence intensity of the cells) (ABCB1 (P-glycoprotein); 20 µM),FAR (fluorescence activity ratio) (ABCB1 (P-glycoprotein); 20 µM),IC50 [5] [µM],IC50 [7] [µM],also measured
–,COc1c2occc2cc2ccc(=O)oc12 [8-Methoxypsoralen],–,–,–,–,–,–,–,IC50 [1]: 0.0011 ± 0.00091 µM
–,COc1c2ccoc2c(OCC=C(C)C)c2oc(=O)ccc12 [phellopterin],–,–,–,–,–,–,–,IC50 [2]: 8 ± 4 µM
0.054 ± 0.005,"COc1cccc2c1C(=O)c1c(O)c3c(c(O)c1C2=O)C[C@@](O)(C(=O)CO)C[C@@H]3O[C@H]1C[C@H](N)[C@H](O)[C@H](C)O1 [Doxorubicin, doxorubicin, reference compound]",0.377 ± 0.02,–,–,–,–,0.468 ± 0.065,7.15 ± 0.358,–
–,COc1c2ccoc2c(OC)c2oc(=O)ccc12 [isopimpinellin],–,–,–,–,–,–,–,IC50 (HL-60/MX2 (MDR)): 26 ± 5.7 µM
52.3 ± 2.12,"CC(C)(O)[C@H](O)COc1c2occc2cc2ccc(=O)oc12 [Heraclenol (9), heraclenol]",> 100,0.995,1.37,–,1.30,46.6 ± 0.47,> 100,"CA on PAR cells (IC50) ([3]; cytotoxic activity, MTT, mean ± SD, n = 3): no toxic effects; CA on MDR cells (IC50) [7]: no toxic effects"
26 ± 1.27,"CC1(C)O[C@H]1COc1c2ccoc2cc2oc(=O)ccc12 [Oxypeucedanin (3), oxypeucedanin]",40.3 ± 0.63,0.9,0.76,2.62,2.22,28.9 ± 0.73,66.7,"Interaction ([8]; listed as Oxypeucedanin): Slight synergism; Interaction ([8]; listed as oxypeucedanin (3)): slight synergistic effect; FAR (fluorescence activity ratio) (ABCB1 (P-glycoprotein); 20 µM, listed as oxypeucedanin (3)): moderate ABCB1 inhibiting effect; ED50, cell proliferation [9]: 3.4 ± 0.3 µg/mL"
–,"COc1cc2c(cc1OC)CN(CCc1ccc(NC(=O)c3cc(OC)c(OC)cc3NC(=O)c3cnc4ccccc4c3)cc1)CC2 [Tariquidar, tariquidar, reference compound]",–,–,–,–,–,–,–,"FL-1 (mean fluorescence intensity of the cells) (ABCB1 (P-glycoprotein); 0.02 µM): 119; FAR (fluorescence activity ratio) (ABCB1 (P-glycoprotein); 0.02 µM): 100.68; FAR (fluorescence activity ratio) (ABCB1 (P-glycoprotein); 0.02 µM, listed as tariquidar): 100"

Structure (SMILES),IC50 [6] [µM],IC50 [3] [µM],FL-1 (mean fluorescence intensity of the cells) (ABCB1 (P-glycoprotein); 2 µM),FAR (fluorescence activity ratio) (ABCB1 (P-glycoprotein); 2 µM),FL-1 (mean fluorescence intensity of the cells) (ABCB1 (P-glycoprotein); 20 µM),FAR (fluorescence activity ratio) (ABCB1 (P-glycoprotein); 20 µM),IC50 [5] [µM],IC50 [7] [µM],also measured
"CC(C)=CCOc1c2occc2cc2ccc(=O)oc12 [Imperatorin (6), imperatorin]",36.1 ± 0.91,52.6 ± 4.19,0.727,0.62,0.783,0.66,42.2 ± 0.88,> 100,CA on NIH/3T3 cells (IC50) [4]: no toxic activity; CA on MDR cells (IC50) [7]: without any toxicity
"CC1(C)O[C@@H]1COc1c2occc2cc2ccc(=O)oc12 [Heraclenin (8), heraclenin]",32.7 ± 2.4,65.8 ± 1,0.942,1.29,0.57,0.78,46.5 ± 1.22,83.9 ± 1.68,Interaction ([8]; listed as Heraclenin): Slight synergism; Interaction ([8]; listed as heraclenin (8)): slight synergistic effect
